In ChEMBL document CHEMBL2169869, “Assay and inhibition of diacylglycerol lipase activity” (Bioorg Med Chem Lett, 2012):

Experiments:
[1] = molecular target: T1, Diacylglycerol lipase-alpha (Homo sapiens) (UniProt Q9Y4D2); test: Inhibition of human DAGLalpha expressed in HEK293T cell membrane using [14C]SAG substrate at 10 uM in presence of 0.015% Triton X-100 by scintillation counting based radio-TLC assay; type: cell membranes; settings: HEK-293T
T1 sequence (whole entry): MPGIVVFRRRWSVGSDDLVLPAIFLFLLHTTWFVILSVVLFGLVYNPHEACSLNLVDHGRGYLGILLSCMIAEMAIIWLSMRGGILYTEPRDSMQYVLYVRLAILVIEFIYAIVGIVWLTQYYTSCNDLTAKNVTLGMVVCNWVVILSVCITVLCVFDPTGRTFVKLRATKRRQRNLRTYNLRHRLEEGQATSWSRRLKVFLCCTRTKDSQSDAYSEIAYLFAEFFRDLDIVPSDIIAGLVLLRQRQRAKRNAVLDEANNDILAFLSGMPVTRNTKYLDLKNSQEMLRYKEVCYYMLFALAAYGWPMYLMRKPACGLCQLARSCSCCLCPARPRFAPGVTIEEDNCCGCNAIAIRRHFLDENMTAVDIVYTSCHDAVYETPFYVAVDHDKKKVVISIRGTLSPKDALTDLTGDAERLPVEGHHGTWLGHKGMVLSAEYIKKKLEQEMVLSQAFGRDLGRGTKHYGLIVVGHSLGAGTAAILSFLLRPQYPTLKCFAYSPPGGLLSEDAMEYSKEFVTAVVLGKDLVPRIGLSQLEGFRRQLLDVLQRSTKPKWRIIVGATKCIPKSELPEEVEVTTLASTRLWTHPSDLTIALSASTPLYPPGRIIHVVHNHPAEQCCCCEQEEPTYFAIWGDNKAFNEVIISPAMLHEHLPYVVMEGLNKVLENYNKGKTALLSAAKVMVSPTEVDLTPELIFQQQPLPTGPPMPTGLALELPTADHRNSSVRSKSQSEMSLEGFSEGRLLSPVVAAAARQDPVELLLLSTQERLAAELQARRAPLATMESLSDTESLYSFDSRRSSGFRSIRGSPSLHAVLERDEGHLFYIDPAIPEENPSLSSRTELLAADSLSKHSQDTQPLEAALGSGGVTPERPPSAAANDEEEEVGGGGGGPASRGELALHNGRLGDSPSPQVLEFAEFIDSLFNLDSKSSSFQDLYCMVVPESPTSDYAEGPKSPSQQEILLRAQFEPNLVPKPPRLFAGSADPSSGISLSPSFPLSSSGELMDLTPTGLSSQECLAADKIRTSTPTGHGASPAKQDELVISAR
Summary of the method: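 Sonicated HEK293T protein (100 μg) in 50 mM Tris pH 7.4 with 10 mM CaCl2. Inhibitor in DMSO (10% DMSO standard) preincubated 15 min at 37 °C. [14C]SAG was added to 20 μM final for 20 min at 37 °C, with Triton X-100 where the line states it. Quenched with 2:1 CHCl3/MeOH. Silica TLC in CHCl3/MeOH/NH4OH 86:14:0.75, then 12 h phosphorimaging. Activity = (2-AG+AA)/(2-AG+AA+SAG). Background-subtracted; n=1–2.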

[2] = molecular target: T2, Fatty-acid amide hydrolase 1 (Rattus norvegicus, UniProt P97612); test: Inhibition of rat histidine tagged FAAH expressed in Escherichia coli by coumarin ester substrate fluorescence assay
T2 sequence (P97612 whole entry): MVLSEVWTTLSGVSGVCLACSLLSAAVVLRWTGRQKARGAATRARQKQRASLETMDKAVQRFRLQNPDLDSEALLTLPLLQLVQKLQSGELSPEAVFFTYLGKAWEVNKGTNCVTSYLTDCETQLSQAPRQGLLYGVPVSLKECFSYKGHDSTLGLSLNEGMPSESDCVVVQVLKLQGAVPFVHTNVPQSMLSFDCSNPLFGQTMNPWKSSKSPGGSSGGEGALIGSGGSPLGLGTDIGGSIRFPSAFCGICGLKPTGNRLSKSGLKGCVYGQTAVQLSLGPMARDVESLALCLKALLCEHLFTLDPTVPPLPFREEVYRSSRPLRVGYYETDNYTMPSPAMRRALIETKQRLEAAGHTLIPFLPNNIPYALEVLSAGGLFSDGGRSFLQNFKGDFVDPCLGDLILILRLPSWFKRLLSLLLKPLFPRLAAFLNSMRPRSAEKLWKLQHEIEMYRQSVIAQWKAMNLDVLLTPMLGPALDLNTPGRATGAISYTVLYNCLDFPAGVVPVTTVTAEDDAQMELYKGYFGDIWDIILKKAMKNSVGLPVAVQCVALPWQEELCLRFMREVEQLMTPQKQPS

[3] = molecular target: T1, Diacylglycerol lipase-alpha (Homo sapiens); test: Inhibition of human DAGLalpha expressed in HEK293T cell membrane using [14C]SAG substrate at 10 uM using JZL184 pretreated protein in detergent free solution by […]; type: cell-based; settings: HEK-293T
[4] = Inhibition of porcine pancreatic lipase type 2 by FRET assay; parameters: species or system Sus scrofa
Summary of the method: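 Purified enzymes: bacterial lipoprotein lipase (0.46 μg) or porcine pancreatic lipase type II (1.0 μg, suspended in 1:9 DMSO/water). Run in 50 mM Tris pH 7.4 with 10 mM CaCl2. Substrate was the pyrene-dinitrophenyl ether lipid FRET reporter at 25 μM, with compounds screened at 10 μM. Fluorescence was read at ex 320/em 400 nm, and percent inhibition was taken at 1.5 h; n = 1 or 2.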

SMILES	inhibition [1] [%]	IC50 [2] [nM]	inhibition [3] [%]	IC50 [4] [nM]
O=C(Oc1ccc([N+](=O)[O-])cc1)N1CCC(C(O)(c2ccc3c(c2)OCO3)c2ccc3c(c2)OCO3)CC1	37	974	44	–
CCCCCCCCCCC[C@@H](C[C@@H]1OC(=O)[C@H]1CCCCCC)OC(=O)[C@H](CC(C)C)NC=O [ORLISTAT]	–	–	–	< 1
